# From ChEMBL document CHEMBL2346664, “Synthesis, characterization and in vitro anticancer evaluation of novel 1,2,4-triazolin-3-one derivatives” (2013)
# The source made the active and inactive calls. The calls are words filed in the database; no cut-off is given here.
# Experiments:
# U-251 = experiment: Growth inhibition of human U251 cells assessed as cell growth at 10 '-5 M after 48 hrs by sulforhodamine B assay; type: functional; conditions: U-251, 48 h, read-out: Activity
# TK-10 [1] = experiment: Growth inhibition of human TK10 cells assessed as cell growth at 10 '-7 M after 48 hrs by sulforhodamine B assay; type: functional; conditions: TK-10, 48 h, read-out: Activity
# NCI-H522 [2] = experiment: Growth inhibition of human NCI-H522 cells assessed as cell growth at 10 '-5 M after 48 hrs by sulforhodamine B assay; type: functional; conditions: NCI-H522, 48 h, read-out: Activity
# SW-620 [3] = experiment: Growth inhibition of human SW620 cells assessed as cell growth at 10 '-7 M after 48 hrs by sulforhodamine B assay; type: functional; conditions: SW-620, 48 h, read-out: Activity
# SK-MEL-28 = experiment: Growth inhibition of human SK-MEL-28 cells assessed as cell growth at 10 '-4 M after 48 hrs by sulforhodamine B assay; type: functional; conditions: SK-MEL-28, 48 h, read-out: Activity
# SK-OV-3 = experiment: Growth inhibition of human SKOV3 cells assessed as cell growth at 10 '-5 M after 48 hrs by sulforhodamine B assay; type: functional; conditions: SK-OV-3, 48 h, read-out: Activity
# [4] = Growth inhibition of human NCI-ADR-RES cells after 48 hrs by sulforhodamine B assay; type: functional
# Summary of the method: (§1)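 NCI 60-cell-line five-dose screen. Cells were plated at 5,000–40,000/well by doubling time and grown 24 h at 37 °C, 5% CO2. Time-zero plates were TCA-fixed. Drug from DMSO stock was tested at 0.01, 0.1, 1, 10 and 100 µM final for 48 h continuous exposure. Read-out was SRB at 515 nm. GI50 is the concentration giving 50% reduction in net protein increase versus untreated control.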
# UO-31 = experiment: Growth inhibition of human UO31 cells assessed as cell growth at 10 '-7 M after 48 hrs by sulforhodamine B assay; type: functional; conditions: UO-31, 48 h, read-out: Activity
# PC-3 = experiment: Growth inhibition of human PC3 cells assessed as cell growth at 10 '-5 M after 48 hrs by sulforhodamine B assay; type: functional; conditions: PC-3, 48 h, read-out: Activity
# OVCAR-8 = experiment: Growth inhibition of human OVCAR8 cells assessed as growth inhibition at 10 uM after 48 hrs by sulforhodamine B assay; type: functional; conditions: OVCAR-8, 48 h, read-out: GI
# SF-295 = experiment: Growth inhibition of human SF295 cells assessed as growth inhibition at 10 uM after 48 hrs by sulforhodamine B assay; type: functional; conditions: SF-295, 48 h, read-out: GI
# SNB-19 [5] = experiment: Growth inhibition of human SNB19 cells assessed as cell growth at 10 '-4 M after 48 hrs by sulforhodamine B assay; type: functional; conditions: SNB-19, 48 h, read-out: Activity
# MCF7 [6] = experiment: Growth inhibition of human MCF7 cells after 48 hrs by sulforhodamine B assay; type: functional; conditions: MCF7, 48 h; summary of the method: as §1
# SR = experiment: Growth inhibition of human SR cells after 48 hrs by sulforhodamine B assay; type: functional
# SF-268 = experiment: Growth inhibition of human SF268 cells assessed as cell growth at 10 '-5 M after 48 hrs by sulforhodamine B assay; type: functional; conditions: SF-268, 48 h, read-out: Activity
# TK-10 [7] = experiment: Growth inhibition of human TK10 cells after 48 hrs by sulforhodamine B assay; type: functional; conditions: TK-10, 48 h
# SF-539 = experiment: Growth inhibition of human SF539 cells assessed as cell growth at 10 '-7 M after 48 hrs by sulforhodamine B assay; type: functional; conditions: SF-539, 48 h, read-out: Activity
# [8] = Growth inhibition of human Hs 578T cells assessed as cell growth at 10 '-4 M after 48 hrs by sulforhodamine B assay; type: functional; conditions: read-out: Activity
# OVCAR-5 = experiment: Growth inhibition of human OVCAR5 cells assessed as cell growth at 10 '-8 M after 48 hrs by sulforhodamine B assay; type: functional; conditions: OVCAR-5, 48 h, read-out: Activity
# 786-0 = experiment: Growth inhibition of human 786-0 cells assessed as cell growth at 10 '-6 M after 48 hrs by sulforhodamine B assay; type: functional; conditions: 786-0, 48 h, read-out: Activity
# Summary of the method: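 Percent growth at each of the five concentrations of the 48 h continuous-exposure NCI SRB screen. Drug stocks were in DMSO at 400× the top final concentration and diluted in medium with gentamicin. Growth was calculated as [(Ti-Tz)/(C-Tz)]×100 when Ti ≥ Tz, or [(Ti-Tz)/Tz]×100 when Ti < Tz. Tz plates were fixed at drug addition; untreated wells served as control. Absorbance was read at 515 nm.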
# HT-29 = experiment: Growth inhibition of human HT-29 cells assessed as cell growth at 10 '-6 M after 48 hrs by sulforhodamine B assay; type: functional; conditions: HT-29, 48 h, read-out: Activity
# SNB-19 [9] = experiment: Growth inhibition of human SNB19 cells assessed as cell growth at 10 '-5 M after 48 hrs by sulforhodamine B assay; type: functional; conditions: SNB-19, 48 h, read-out: Activity
# UACC-257 = experiment: Growth inhibition of human UACC257 cells assessed as cell growth at 10 '-6 M after 48 hrs by sulforhodamine B assay; type: functional; conditions: UACC-257, 48 h, read-out: Activity
# SW-620 [10] = experiment: Growth inhibition of human SW620 cells assessed as cell growth at 10 '-5 M after 48 hrs by sulforhodamine B assay; type: functional; conditions: SW-620, 48 h, read-out: Activity
# LOX IMVI = experiment: Growth inhibition of human LOXIMVI cells assessed as cell growth at 10 '-4 M after 48 hrs by sulforhodamine B assay; type: functional; conditions: read-out: Activity
# MCF7 [11] = experiment: Growth inhibition of human MCF7 cells assessed as cell growth at 10 '-7 M after 48 hrs by sulforhodamine B assay; type: functional; conditions: MCF7, 48 h, read-out: Activity
# DU-145 = experiment: Growth inhibition of human DU145 cells assessed as cell growth at 10 '-7 M after 48 hrs by sulforhodamine B assay; type: functional; conditions: DU-145, 48 h, read-out: Activity
# HCT-116 = experiment: Growth inhibition of human HCT116 cells assessed as cell growth at 10 '-6 M after 48 hrs by sulforhodamine B assay; type: functional; conditions: HCT-116, 48 h, read-out: Activity
# SK-MEL-5 = experiment: Growth inhibition of human SK-MEL-5 cells assessed as cell growth at 10 '-7 M after 48 hrs by sulforhodamine B assay; type: functional; conditions: SK-MEL-5, 48 h, read-out: Activity
# HL-60(TB) = experiment: Growth inhibition of human HL-60(TB) cells assessed as growth inhibition at 10 uM after 48 hrs by sulforhodamine B assay; type: functional, cell-based
# Summary of the method: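 NCI DTP single high-dose primary screen at 10^-5 M across 60 human tumour lines. Growth percent of treated cells is taken relative to untreated controls: values of 0–100 indicate growth inhibition and values below 0 indicate cytotoxicity. Both growth percent and percentage growth inhibition are reported.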
# NCI-H522 [12] = experiment: Growth inhibition of human NCI-H522 cells assessed as cell growth at 10 '-6 M after 48 hrs by sulforhodamine B assay; type: functional; conditions: NCI-H522, 48 h, read-out: Activity
# [13] = read-out: LD50 (the source's name)
structure (smiles),measurement,setting,value
Cc1cc(=O)oc2cc(OCCn3c(C)nn(-c4ccc(Cl)cc4)c3=O)ccc12,growth at 10 µM,U-251,27%
same,growth at 0.1 µM,TK-10 [1],101%
same,growth at 10 µM,NCI-H522 [2],24%
same,growth at 0.1 µM,SW-620 [3],98%
same,growth at 100 µM,SK-MEL-28,33%
same,growth at 10 µM,SK-OV-3,16%
same,GI50,[4],1640 nM
same,TGI,[4],> 1000 nM
same,CC50,[4]; [13],> 1000 nM
same,growth at 0.1 µM,UO-31,83%
same,growth at 10 µM,PC-3,48%
same,inhibition of growth at 10 µM,OVCAR-8,82.3%
same,inhibition of growth at 10 µM,SF-295,86%
same,growth at 100 µM,SNB-19 [5],20%
same,GI50,MCF7 [6],2700 nM
same,TGI,MCF7 [6],> 1000 nM
same,CC50,MCF7 [6]; [13],> 1000 nM
same,GI50,SR,4970 nM
same,TGI,SR,6670 nM
same,CC50,SR; [13],> 1000 nM
same,growth at 10 µM,SF-268,52%
same,GI50,TK-10 [7],1340 nM
same,TGI,TK-10 [7],8840 nM
same,CC50,TK-10 [7]; [13],> 1000 nM
same,growth at 0.1 µM,SF-539,103%
same,growth at 100 µM,[8],7%
same,growth at 0.01 µM,OVCAR-5,105%
same,growth at 1 µM,786-0,97%
same,growth at 1 µM,HT-29,100%
same,growth at 10 µM,SNB-19 [9],39%
same,growth at 1 µM,UACC-257,96%
same,growth at 10 µM,SW-620 [10],16%
same,growth at 100 µM,LOX IMVI,30%
same,growth at 0.1 µM,MCF7 [11],93%
same,growth at 0.1 µM,DU-145,108%
same,growth at 1 µM,HCT-116,86%
same,growth at 0.1 µM,SK-MEL-5,92%
same,growth inhibition (GI),HL-60(TB),Active
same,growth at 1 µM,NCI-H522 [12],87%
